According to the EternaBench riboswitch data:

Tested on: MS2 coat protein
Experiment: apparent Kd, MS2 coat protein; higher = weaker binding; RNA-MaP array; FMN 200 µM where present
How it was run: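 In 100 mM Tris-HCl pH 7.5, 80 mM KCl, 4 mM MgCl2, BSA, DTT, yeast tRNA and Tween-20, SNAP-549-labelled MS2 coat protein was titrated from 0.7 or 1.5 nM, doubling to 3 µM, over designs transcribed by stalled E. coli RNA polymerase on Illumina sequencing-chip clusters. This was done first without ligand, then with ligand held constant. After green signal was normalised to red-channel RNA signal and control-cluster median Fmax, the apparent Kd was taken as the median of filtered per-cluster binding-curve fits.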

[1] = designed as: OFF switch for flavin mononucleotide, no ligand
[2] = ligand present: flavin mononucleotide, designed as: OFF switch for flavin mononucleotide
[3] = designed as: ON switch for flavin mononucleotide, no ligand
[4] = ligand present: flavin mononucleotide, designed as: ON switch for flavin mononucleotide

ACAUUAGUACCACAUGUAUUACAUGAGGAUCACCCAUGUUACUAGGAUAUGUAUUAGAAUUUACAACAGAAGGAGUUAUUAUGU
apparent Kd [1]: 17.2 nM
apparent Kd [2]: 17.1 nM

UUGAAGUCAUCAGGAUAUAGUAUAAAAGACAUAUAUUUUUUCAAACAUGAGGAUCACCCAUGUCGCUAGAAGGGAUUAUAGAUU
apparent Kd [1]: 47.3 nM
apparent Kd [2]: 41.3 nM

CGAUAUAUGAAGGGCGAAAGCCCACAUGAGGAUCACCCAUGUAGAAGGCGAGCCGCAACGCGGCUCGAGGAUAUAUAGUAUACA
apparent Kd [1]: 7.24 nM
apparent Kd [2]: 8.52 nM

AAUUUACAGGUAGGAUAUACAUGAGGAUCACCCAUGUAAUCAUAUGAUAUUUUUUUUGUAUGAGUGUAGAAGGACCAAAUAAAA
apparent Kd [1]: 9.75 nM
apparent Kd [2]: 8.48 nM

CGCUAUGACAUAGGAUAUUGGUACAUGAGGAUCACCCAUGUCAACUUUUUAGCAUAAUUUGUUGACAAGAAGGAUGUGGUAGCG
apparent Kd [3]: 54.1 nM
apparent Kd [4]: 12.6 nM

AAAUUCCUCACAGGAUAUCCUACAUGAGGAUCACCCAUGUACUAACUGAGCGAAUUGCAACAAAAGGAGAAGGGUGAGGUGAAG
apparent Kd [3]: 31.5 nM
apparent Kd [4]: 6.35 nM

GGUCUGACAUAAGGAUAUGCUCAGGAUAACUGAGCAGAAGGUAUGUGAAAACAUGAGGAUCACCCAUGUGAUCAAUACAGACCA
apparent Kd [3]: 18.8 nM
apparent Kd [4]: 19.5 nM

UCUACGCGAAUCAAGAUGGAUAGAACAUGAGGAUCACCCAUGUAGGAUAUGCUACACAAAGUGUAGCAGAAGGACAAGCGUAGA
apparent Kd [1]: 25.1 nM
apparent Kd [2]: 35.7 nM

CUUUUGUGAGGAUAUUGGUAGUAAAUGAAUAAAAUUAUUACCGAGAAGGCACAUGAGGAUCACCCAUGUUCCUC
apparent Kd [1]: 47.7 nM
apparent Kd [2]: 491 nM

CGAUAAUAUAGUUAUCCGUAGCGAACAUGAGGAUCACCCAUGUAGGAUAUGUUACUAAACUAGUAACAGAAGGACAUGAGUCUU
apparent Kd [1]: 28.5 nM
apparent Kd [2]: 178 nM

UUUUUACAUGAGGAUCACCCAUGUGAGGAUAUGGAUUCGCUGGCCGUAGCCAGUGGAUCCAGAAGGCGCGUGAU
apparent Kd [1]: 90 nM
apparent Kd [2]: 175 nM

AACGGGUCAGGAUAUUGUUAGUUUAGUUGUUUGUAUUAGUUCGAGAAGGGACAUGAGGAUCACCCAUGUGGUAA
apparent Kd [1]: 66.1 nM
apparent Kd [2]: 62 nM

GGAUAGGACAGAGGAUAUACCUGCUAGAGAUACUAGCAAAAUUUCCUCACAUGAGGAUCACCCAUGUAGAAGGCUGUCCUAUCG
apparent Kd [1]: 8.45 nM
apparent Kd [2]: 109 nM

CACAUGUGAGGAUAUGUACGAGGCCCGGACGGGUCUCGCAGGCAGAAGGCACAUGAGGAUCACCCAUGUGACCG
apparent Kd [1]: 23.9 nM
apparent Kd [2]: 66.7 nM

UUAAUUAAUUAAUUGCAGUUUACAUGAGGAUCACCCAUGUAUAAGGAUAUGCAGUGGAAUACACUGCAGAAGGUAUACAUCUGC
apparent Kd [1]: 19.5 nM
apparent Kd [2]: 35.2 nM

UGGUCAUCAUCAGGAUAUUAACAUGGGCUACAUUAAGAAGGGAUAGUGAGAUACGAACUGAAACAUGAGGAUCACCCAUGUUGU
apparent Kd [3]: 105 nM
apparent Kd [4]: 51.9 nM

AAUGAAACUUAGAAGGCCUACAUGAGGAUCACCCAUGUGGCUUUAAGUGUAGGAGGAUAUGAGGAUGCGGGCAGGAACCCACGC
apparent Kd [1]: 6.17 nM
apparent Kd [2]: 11.6 nM

UUUAUUUAGGCAGGAUAUACAUGUAUAUAUAUUUCUUUAUAUAUUAUUACAUGAGGAUCACCCAUGUAGAAGGGCCUUAUUAUA
apparent Kd [1]: 69.3 nM
apparent Kd [2]: 88.9 nM

GCAGCGCCUGACAUGAGGAUCACCCAUGUUAGAUUGUUAAGUCAGGAUAUAGUCUAGAAACUAGACUAGAAGGGAUUUGCUGCU
apparent Kd [3]: 9.08 nM
apparent Kd [4]: 6.83 nM

UGGUCAUGAUCAGGAUAUUAACAUGGGCUACAUUAAGAAGGGAUAGUGAGAUGCGAACGGAGCGACAUGAGGAUCACCCAUGUA
apparent Kd [3]: 39.2 nM
apparent Kd [4]: 25.5 nM

GAUGUUUGAGGAUAUACAUGAGGAUCACCCAUGUGUGUCCAUACGCGUGAGUCUUCGUGUAGAAGGCGGGCGUC
apparent Kd [1]: 14.1 nM
apparent Kd [2]: 15.5 nM

UGUGUUAUCGGAGGAUAUCGAUAUCAAACAUGAGGAUCACCCAUGUUGAGGAUCACCCAUGUCCACGAGAAGGCCGGCGUACUC
apparent Kd [3]: 23.8 nM
apparent Kd [4]: 24.1 nM

GAGCGAAAGCUCAAUGUCGAUAGCAGAAGGACACAUGAUAACAUGAAAACAUGAGGAUCACCCAUGUAGGAUAUGCUAUCGACU
apparent Kd [1]: 8.57 nM
apparent Kd [2]: 13.9 nM
